According to ChEMBL document CHEMBL1255405 (Antimicrob Agents Chemother, 2010):

Assays:
[1] = Apparent oral clearance in Papua new Guinean women in second or third trimester of pregnancy using pharmacokinetic final covariate model at 450 mg/day, po administered as three divided doses in presence of sulfadoxine-pyrimethamine by HPLC method; format: ADME, organism-based; settings: female, human, in vivo
Procedure, shortened: (§1)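 Papua New Guinean women in the second or third trimester of pregnancy (n=30) and age-matched nonpregnant women (n=30) took CQ 450 mg (8.5 mg/kg/day) as whole tablets with water once daily for 3 days, plus single-dose sulfadoxine-pyrimethamine, without fasting. Plasma was sampled from baseline to 72 h and on days 7–42. CQ and DECQ were measured by HPLC (UV 340 nm) and analysed by population PK modelling, with weight-allometric scaling expressed relative to F.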

[2] = test system: Homo sapiens; assay: Central compartment volume of distribution in Papua new Guinean women in second or third trimester of pregnancy using pharmacokinetic base model at 450 mg/day, po administered as three divided doses in presence of sulfadoxine-pyrimethamine by HPLC method; format: ADME, organism-based; settings: in vivo; procedure, shortened: as §1
[3] = test system: Homo sapiens; assay: Central compartment volume of distribution in Papua new Guinean women in second or third trimester of pregnancy using pharmacokinetic final covariate model at 450 mg/day, po administered as three divided doses in presence of sulfadoxine-pyrimethamine by HPLC method; format: ADME, organism-based; settings: in vivo; procedure, shortened: as §1
[4] = test system: Homo sapiens; assay: Peripheral compartment volume of distribution in Papua new Guinean women in second or third trimester of pregnancy using pharmacokinetic base model at 450 mg/day, po administered as three divided doses in presence of sulfadoxine-pyrimethamine by HPLC method; format: ADME, organism-based; settings: in vivo; procedure, shortened: as §1
[5] = test system: Homo sapiens; assay: Peripheral compartment volume of distribution in Papua new Guinean women in second or third trimester of pregnancy using pharmacokinetic final covariate model at 450 mg/day, po administered as three divided doses in presence of sulfadoxine-pyrimethamine by HPLC method; format: ADME, organism-based; settings: in vivo; procedure, shortened: as §1
[6] = test system: Homo sapiens; assay: Central compartment volume of distribution in Papua new Guinean women in second or third trimester of pregnancy using pharmacokinetic base model assessed as monodesethychloroquine at 450 mg/day, po administered as three divided doses in presence of sulfadoxine-pyrimethamine by HPLC method; format: ADME, organism-based; settings: in vivo; procedure, shortened: as §1
[7] = test system: Homo sapiens; assay: (§2) Central compartment volume of distribution in Papua new Guinean women in second or third trimester of pregnancy using pharmacokinetic final covariate model assessed as monodesethychloroquine at 450 mg/day, po administered as three divided doses in presence of sulfadoxine-pyrimethamine by HPLC method; format: ADME, organism-based; settings: in vivo; procedure, shortened: as §1
[8] = test system: Homo sapiens; assay: Peripheral compartment volume of distribution in Papua new Guinean women in second or third trimester of pregnancy using pharmacokinetic base model assessed as monodesethychloroquine at 450 mg/day, po administered as three divided doses in presence of sulfadoxine-pyrimethamine by HPLC method; format: ADME, organism-based; settings: in vivo; procedure, shortened: as §1
[9] = test system: Homo sapiens; assay: as §2, with “Peripheral” for “Central”; format: ADME, organism-based; settings: in vivo; procedure, shortened: as §1
[10] = Cmax in women at 450 mg/day, po administered as three divided doses by HPLC method; format: ADME, organism-based; parameters: dose 450 mg/day, route oral; settings: female, human, in vivo
Procedure, shortened: (§3)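 Simulated values, not observed data. Final population PK model parameters were applied in NONMEM to hypothetical pregnant and nonpregnant women (n=1,000 each) generated with mvtnorm, with covariates such as weight drawn from the original subjects. Cmax, Tmax and AUC0-∞ of CQ and DECQ were derived for a range of plausible CQ regimens.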

[11] = Cmax in Papua new Guinean pregnant women at 450 mg/day, po administered as three divided doses by HPLC method; format: ADME, organism-based; parameters: dose 450 mg/day, route oral; settings: female, human, in vivo; procedure, shortened: as §3
[12] = Cmax in Papua new Guinean pregnant women at 600 mg/day, po administered as three divided doses by HPLC method; format: ADME, organism-based; parameters: dose 600 mg/day, route oral; settings: female, human, in vivo; procedure, shortened: as §3
[13] = Cmax in Papua new Guinean pregnant women at 750 mg/day, po administered as three divided doses by HPLC method; format: ADME, organism-based; parameters: dose 750 mg/day, route oral; settings: female, human, in vivo; procedure, shortened: as §3
[14] = AUC (0 to infinity) in women at 450 mg/day, po administered as three divided doses by HPLC method; format: ADME, organism-based; parameters: dose 450 mg/day, time infinity, route oral; settings: female, human, plasma; procedure, shortened: as §1
[15] = AUC (0 to infinity) in Papua new Guinean pregnant women at 450 mg/day, po administered as three divided doses by HPLC method; format: ADME, organism-based; parameters: dose 450 mg/day, time infinity, route oral; settings: female, human, plasma; procedure, shortened: as §1
[16] = AUC (0 to infinity) in Papua new Guinean pregnant women at 600 mg/day, po administered as three divided doses by HPLC method; format: ADME, organism-based; parameters: dose 600 mg/day, time infinity, route oral; settings: female, human, plasma; procedure, shortened: as §3
[17] = AUC (0 to infinity) in Papua new Guinean pregnant women at 750 mg/day, po administered as three divided doses by HPLC method; format: ADME, organism-based; parameters: dose 750 mg/day, route oral, time infinity; settings: female, human, plasma; procedure, shortened: as §3
[18] = test system: Homo sapiens; assay: Cmax in women assessed as monodesethychloroquine at 450 mg/day, po administered as three divided doses by HPLC method; format: ADME, organism-based; parameters: dose 450 mg/day, route oral; settings: in vivo; procedure, shortened: as §3
[19] = test system: Homo sapiens; assay: Cmax in Papua new Guinean pregnant women assessed as monodesethychloroquine at 450 mg/day, po administered as three divided doses by HPLC method; format: ADME, organism-based; parameters: dose 450 mg/day, route oral; settings: in vivo; procedure, shortened: as §3
[20] = test system: Homo sapiens; assay: Cmax in Papua new Guinean pregnant women assessed as monodesethychloroquine at 600 mg/day, po administered as three divided doses by HPLC method; format: ADME, organism-based; parameters: dose 600 mg/day, route oral; settings: in vivo; procedure, shortened: as §3
[21] = test system: Homo sapiens; assay: Cmax in Papua new Guinean pregnant women assessed as monodesethychloroquine at 750 mg/day, po administered as three divided doses by HPLC method; format: ADME, organism-based; parameters: dose 750 mg/day, route oral; settings: in vivo; procedure, shortened: as §3
[22] = test system: Homo sapiens; assay: AUC (0 to infinity) in women assessed as monodesethychloroquine at 450 mg/day, po administered as three divided doses by HPLC method; format: ADME, organism-based, Plasma; parameters: dose 450 mg/day, route oral, time infinity; settings: in vivo; procedure, shortened: as §1
[23] = test system: Homo sapiens; assay: AUC (0 to infinity) in Papua new Guinean pregnant women assessed as monodesethychloroquine at 450 mg/day, po administered as three divided doses by HPLC method; format: ADME, organism-based, Plasma; parameters: dose 450 mg/day, route oral, time infinity; settings: in vivo; procedure, shortened: as §1
[24] = test system: Homo sapiens; assay: AUC (0 to infinity) in Papua new Guinean pregnant women assessed as monodesethychloroquine at 600 mg/day, po administered as three divided doses by HPLC method; format: ADME, organism-based, Plasma; parameters: dose 600 mg/day, time infinity, route oral; settings: in vivo; procedure, shortened: as §3
[25] = test system: Homo sapiens; assay: AUC (0 to infinity) in Papua new Guinean pregnant women assessed as monodesethychloroquine at 750 mg/day, po administered as three divided doses by HPLC method; format: ADME, organism-based, Plasma; parameters: dose 750 mg/day, time infinity, route oral; settings: in vivo; procedure, shortened: as §3
[26] = Apparent oral clearance in Papua new Guinean women in second or third trimester of pregnancy using pharmacokinetic base model at 450 mg/day, po administered as three divided doses in presence of sulfadoxine-pyrimethamine by HPLC method; format: ADME, organism-based; settings: female, human, in vivo; procedure, shortened: as §1

CL/F [1]: 488 mL/min
Vc/F [2]: 4160 L
Vc/F [3]: 4220 L
Vp/F [4]: 5200 L
Vp/F [5]: 5190 L
Vc/F [6]: 39.9 L
Vc/F [7]: 40 L
Vp/F [8]: 812 L
Vp/F [9]: 840 L
Cmax [10]: 376 ng/mL
Cmax [11]: 296 ng/mL
Cmax [12]: 395 ng/mL
Cmax [13]: 494 ng/mL
AUC(0-inf) [14]: 50000 ng·h/mL
AUC(0-inf) [15]: 35700 ng·h/mL
AUC(0-inf) [16]: 47500 ng·h/mL
AUC(0-inf) [17]: 59400 ng·h/mL
Cmax [18]: 186 ng/mL
Cmax [19]: 139 ng/mL
Cmax [20]: 185 ng/mL
Cmax [21]: 232 ng/mL
AUC [22]: 41255 ng·h/mL
AUC [23]: 23876 ng·h/mL
AUC [24]: 31835 ng·h/mL
AUC [25]: 39793 ng·h/mL
CL/F [26]: 568 mL/min
SMILES: CCN(CC)CCCC(C)Nc1ccnc2cc(Cl)ccc12 (stereo unspecified) [CHLOROQUINE]
